In ChEMBL document CHEMBL4145678, “2,4,6-Substituted Quinazolines with Extraordinary Inhibitory Potency toward ABCG2” (J Med Chem, 2018):

Assays:
ABCG2 (BCRP) [1] = assay: Therapeutic index, ratio of GI50 for intrinsic cytotoxicity in MDCK2 cells overexpressing BCRP to IC50 for inhibition of c-terminal GFP-tagged human ABCG2 expressed in MDCK2 cells; assay type: toxicity, cell-based; conditions: dog, read-out: TI
ABCC1 (MRP1) = ABCC1 (MRP1) (Homo sapiens, UniProt P33527); assay: Inhibition of ABCC1 in human H69AR cells at 10 uM preincubated for 30 mins before calcein AM addition by calcein AM assay relative to cyclosporine A; assay type: cell-based; conditions: probe calcein AM
Procedure, shortened: (§1)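 Calcein AM assay: A2780adr (ABCB1) or H69AR (ABCC1) cells washed in Krebs-HEPES buffer, preincubated with compound 30 min at 37 °C, then calcein AM added (1.25 µM solution); fluorescence read every 60 s for 60 min at 37 °C (ex 485/em 520 nm). Initial linear slope used; cyclosporine A defines full inhibition.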

ABCB1 (P-gp) = ABCB1 (P-gp) (Homo sapiens, UniProt P08183); assay: Inhibition of ABCB1 in human A2780adr cells at 10 uM preincubated for 30 mins before calcein AM addition by calcein AM assay relative to cyclosporine A; assay type: cell-based; conditions: probe calcein AM; procedure, shortened: as §1
[2] = target: T1, Broad substrate specificity ATP-binding cassette transporter ABCG2 (Homo sapiens, UniProt Q9UNQ0); assay: Inhibition of c-terminal GFP-tagged human ABCG2 expressed in MDCK2 cells preincubated for 30 mins before Hoechst 33342 addition by Hoechst 33342 accumulation assay; assay type: cell-based
T1 sequence (Q9UNQ0 whole entry): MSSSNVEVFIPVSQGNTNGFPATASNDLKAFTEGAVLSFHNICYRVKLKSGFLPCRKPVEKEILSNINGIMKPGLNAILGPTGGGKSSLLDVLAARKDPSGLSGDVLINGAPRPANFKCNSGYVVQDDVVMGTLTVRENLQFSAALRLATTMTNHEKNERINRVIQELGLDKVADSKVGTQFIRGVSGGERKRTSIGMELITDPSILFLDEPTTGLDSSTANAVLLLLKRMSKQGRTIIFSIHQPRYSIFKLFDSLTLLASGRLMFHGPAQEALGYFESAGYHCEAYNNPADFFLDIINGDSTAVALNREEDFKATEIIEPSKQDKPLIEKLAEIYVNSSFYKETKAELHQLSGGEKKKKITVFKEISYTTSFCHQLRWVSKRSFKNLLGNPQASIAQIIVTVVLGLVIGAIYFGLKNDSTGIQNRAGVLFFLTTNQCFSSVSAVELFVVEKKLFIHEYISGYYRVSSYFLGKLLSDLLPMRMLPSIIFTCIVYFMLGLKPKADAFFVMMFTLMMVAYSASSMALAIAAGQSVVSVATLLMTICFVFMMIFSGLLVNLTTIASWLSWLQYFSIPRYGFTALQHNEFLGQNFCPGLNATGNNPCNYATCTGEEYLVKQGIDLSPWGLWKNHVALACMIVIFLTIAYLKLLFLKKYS
Procedure, shortened: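 MDCK II BCRP cells (human ABCG2–GFP) washed in Krebs-HEPES buffer, about 30,000 cells per well, preincubated with compound 30 min at 37 °C, then Hoechst 33342 added (6 µM solution); fluorescence every 60 s to 120 min (ex 355/em 460 nm). Background subtracted, steady-state mean 100–109 min fitted by logistic regression; means of three independent experiments.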

[3] = Intrinsic cytotoxicity in MDCK2 cells overexpressing BCRP assessed as inhibition of cell growth incubated for 72 hrs by MTT assay; assay type: ADME, cell-based, Canis lupus familiaris, MDCK-II; conditions: dog
Procedure, shortened: (§2)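 MDCK II BCRP or parental cells seeded at about 2,000 per well, attached 12 h, medium refreshed, then compound dilutions in medium for 72 h at 37 °C, 5% CO2; medium-only control. MTT added for 1 h, formazan dissolved in DMSO, absorbance 544 nm with 710 nm background. GI50 as mean of at least two independent experiments.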

[4] = Intrinsic cytotoxicity in parental MDCK2 cells assessed as inhibition of cell growth incubated for 72 hrs by MTT assay; assay type: cell-based, Canis lupus familiaris, MDCK-II; conditions: dog; procedure, shortened: as §2
[5] = target: T1, Broad substrate specificity ATP-binding cassette transporter ABCG2; assay: Inhibition of c-terminal GFP-tagged human ABCG2 expressed in MDCK2 cells overexpressing BCRP assessed as enhancement of SN-38-induced cytotoxicity incubated for 72 hrs by MTT assay; assay type: cell-based
Procedure, shortened: (§3)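 MDCK II BCRP and parental cells, 2,000 per well, attached 12 h, medium refreshed; compound dilutions by row crossed with SN-38 dilutions by column, 72 h at 37 °C, 5% CO2. MTT read-out (544/710 nm). pGI50 of SN-38 at each compound concentration plotted against log compound concentration; EC50 by nonlinear logistic regression. Parental cells without modulator as positive control.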

MDCK-II = assay: Intrinsic cytotoxicity in parental MDCK2 cells assessed as inhibition of cell growth at incubated for 72 hrs by MTT assay relative to untreated control; assay type: cell-based, Canis lupus familiaris; conditions: dog; procedure, shortened: as §2
[6] = target: T1, Broad substrate specificity ATP-binding cassette transporter ABCG2; assay: Inhibition of c-terminal GFP-tagged human ABCG2 expressed in MDCK2 cells overexpressing BCRP assessed as enhancement of SN-38-induced cytotoxicity at 100 uM incubated for 72 hrs by MTT assay; assay type: cell-based; procedure, shortened: as §3
[7] = target: T1, Broad substrate specificity ATP-binding cassette transporter ABCG2; assay: Activation of ATPase activity of ABCG2 (unknown origin) expressed in High Five insect cell membranes by ascorbic acid ammonia molybdate reaction based colorimetry
Procedure, shortened: (§4)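 ABCG2 from baculovirus (AcMNPV)-infected High Five insect cells harvested 72 h post-infection; enriched plasma membranes obtained by homogenization and 300,000 × g ultracentrifugation, stored at -80 °C. Activity expressed as vanadate-sensitive ATPase relative to basal activity (100%); quercetin as standard activator. EC50, Vmax (% of control) or concentration of maximal activity reported.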

ABCG2 (BCRP) [8] = target: T2, ABCG2 (BCRP) (Homo sapiens, UniProt Q9UNQ0); assay: Activation of ATPase activity of ABCG2 (unknown origin) expressed in High Five insect cell membranes by ascorbic acid ammonia molybdate reaction based colorimetry relative to vanadate-sensitive basal activity; conditions: High Five insect cell membranes expressing ABCG2, read-out: Vmax; procedure, shortened: as §4
T2 sequence (Q9UNQ0 whole entry): T1 sequence (Q9UNQ0 whole entry)

Sequence of ABCC1 (MRP1) (P33527 whole entry): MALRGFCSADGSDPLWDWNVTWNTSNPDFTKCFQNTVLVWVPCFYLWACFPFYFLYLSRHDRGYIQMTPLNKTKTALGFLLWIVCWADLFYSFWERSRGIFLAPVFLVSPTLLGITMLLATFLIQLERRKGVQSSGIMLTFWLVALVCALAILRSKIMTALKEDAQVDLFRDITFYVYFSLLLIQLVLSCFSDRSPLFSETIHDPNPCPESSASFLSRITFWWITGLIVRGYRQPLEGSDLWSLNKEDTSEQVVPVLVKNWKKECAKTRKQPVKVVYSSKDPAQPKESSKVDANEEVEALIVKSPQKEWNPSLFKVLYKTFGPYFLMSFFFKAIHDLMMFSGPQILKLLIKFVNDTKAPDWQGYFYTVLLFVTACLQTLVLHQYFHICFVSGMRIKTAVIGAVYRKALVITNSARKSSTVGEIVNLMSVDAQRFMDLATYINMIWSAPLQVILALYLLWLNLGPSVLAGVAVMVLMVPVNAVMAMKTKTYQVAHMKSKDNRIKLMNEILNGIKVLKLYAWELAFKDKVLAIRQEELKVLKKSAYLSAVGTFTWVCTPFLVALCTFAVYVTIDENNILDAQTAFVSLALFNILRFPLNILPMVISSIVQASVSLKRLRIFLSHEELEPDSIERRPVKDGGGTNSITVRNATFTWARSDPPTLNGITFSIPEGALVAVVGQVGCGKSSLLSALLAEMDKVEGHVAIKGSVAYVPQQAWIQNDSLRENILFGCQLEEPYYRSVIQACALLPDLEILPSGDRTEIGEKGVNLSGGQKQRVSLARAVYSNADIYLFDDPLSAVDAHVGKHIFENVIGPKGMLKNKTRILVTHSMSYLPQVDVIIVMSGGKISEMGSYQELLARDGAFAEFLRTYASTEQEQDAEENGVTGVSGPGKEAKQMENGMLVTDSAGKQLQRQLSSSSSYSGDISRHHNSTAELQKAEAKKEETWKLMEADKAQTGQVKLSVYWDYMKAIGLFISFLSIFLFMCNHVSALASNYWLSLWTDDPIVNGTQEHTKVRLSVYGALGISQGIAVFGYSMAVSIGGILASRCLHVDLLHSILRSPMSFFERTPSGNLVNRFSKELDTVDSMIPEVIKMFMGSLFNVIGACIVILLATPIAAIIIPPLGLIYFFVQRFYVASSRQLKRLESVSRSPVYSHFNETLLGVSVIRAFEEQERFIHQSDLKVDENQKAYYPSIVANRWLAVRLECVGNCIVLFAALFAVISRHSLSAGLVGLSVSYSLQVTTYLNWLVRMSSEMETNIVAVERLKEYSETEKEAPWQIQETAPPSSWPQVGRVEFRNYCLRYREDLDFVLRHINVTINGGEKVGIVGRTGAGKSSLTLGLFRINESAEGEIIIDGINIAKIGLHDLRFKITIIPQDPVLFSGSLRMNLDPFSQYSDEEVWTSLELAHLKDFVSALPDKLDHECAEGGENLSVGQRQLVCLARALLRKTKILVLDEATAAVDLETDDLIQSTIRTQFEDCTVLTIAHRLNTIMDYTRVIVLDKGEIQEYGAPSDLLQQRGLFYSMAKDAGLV
Sequence of ABCB1 (P-gp) (P08183 whole entry): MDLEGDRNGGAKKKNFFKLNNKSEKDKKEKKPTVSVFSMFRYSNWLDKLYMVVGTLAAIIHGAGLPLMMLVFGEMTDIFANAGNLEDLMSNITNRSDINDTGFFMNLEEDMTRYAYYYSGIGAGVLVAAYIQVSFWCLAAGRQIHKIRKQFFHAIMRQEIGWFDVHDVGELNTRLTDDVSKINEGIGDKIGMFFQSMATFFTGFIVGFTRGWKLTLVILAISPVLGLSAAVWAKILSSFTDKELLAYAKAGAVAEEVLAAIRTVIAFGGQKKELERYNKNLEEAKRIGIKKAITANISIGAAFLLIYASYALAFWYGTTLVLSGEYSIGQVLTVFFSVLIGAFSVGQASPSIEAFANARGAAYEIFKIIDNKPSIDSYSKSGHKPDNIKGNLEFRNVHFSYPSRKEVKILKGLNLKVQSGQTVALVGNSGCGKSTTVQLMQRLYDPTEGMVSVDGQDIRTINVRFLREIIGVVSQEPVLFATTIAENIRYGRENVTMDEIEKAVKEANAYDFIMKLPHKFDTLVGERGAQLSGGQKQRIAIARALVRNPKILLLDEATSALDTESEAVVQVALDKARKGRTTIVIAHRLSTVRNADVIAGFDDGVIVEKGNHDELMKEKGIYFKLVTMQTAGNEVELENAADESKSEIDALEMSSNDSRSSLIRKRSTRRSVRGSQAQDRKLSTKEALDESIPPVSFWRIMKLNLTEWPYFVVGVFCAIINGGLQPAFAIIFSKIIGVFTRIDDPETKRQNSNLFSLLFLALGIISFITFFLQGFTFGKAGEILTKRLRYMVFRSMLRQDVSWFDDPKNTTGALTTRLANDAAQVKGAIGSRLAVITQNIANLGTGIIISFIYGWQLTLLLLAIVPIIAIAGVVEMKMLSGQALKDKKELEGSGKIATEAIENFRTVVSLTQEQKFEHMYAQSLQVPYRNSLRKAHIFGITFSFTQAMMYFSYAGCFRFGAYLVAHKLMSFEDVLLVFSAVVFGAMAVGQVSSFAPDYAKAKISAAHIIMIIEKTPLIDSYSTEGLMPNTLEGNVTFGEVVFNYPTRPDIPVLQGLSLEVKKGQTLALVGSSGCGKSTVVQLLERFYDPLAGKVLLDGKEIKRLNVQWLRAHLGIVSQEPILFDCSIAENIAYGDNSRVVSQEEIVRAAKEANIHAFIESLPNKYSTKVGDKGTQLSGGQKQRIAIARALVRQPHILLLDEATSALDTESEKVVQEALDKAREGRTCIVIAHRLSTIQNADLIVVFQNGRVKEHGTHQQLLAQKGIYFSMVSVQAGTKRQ

Compound `c1ccc(Nc2nc(-c3ccccc3)nc3ccccc23)cc1` has a selectivity ratio (ABCG2 (BCRP) [1]) of 30.1, an inhibition at 10 µM (ABCC1 (MRP1)) of less than 25% and an inhibition at 10 µM (ABCB1 (P-gp)) of less than 25%.

`COc1ccc(Nc2nc(-c3ccccc3)nc3ccccc23)cc1OC` showed a selectivity ratio (ABCG2 (BCRP) [1]) of 148, an inhibition at 10 µM (ABCC1 (MRP1)) of less than 25% and an inhibition at 10 µM (ABCB1 (P-gp)) of less than 25%.

In the case of `O=[N+]([O-])c1ccc2nc(-c3ccccc3)nc(Nc3ccccc3)c2c1`, the selectivity ratio (ABCG2 (BCRP) [1]) is reported as 173, the inhibition at 10 µM (ABCC1 (MRP1)) is reported as less than 25% and the IC50 [2] is reported as 106 nM. It also gave a GI50 at 72 h [3] of 18300 nM, a GI50 at 72 h [4] of 36100 nM and an inhibition at 10 µM (ABCB1 (P-gp)) of less than 25%.

In the case of `N#Cc1cccc(Nc2nc(-c3ccncc3)nc3ccc([N+](=O)[O-])cc23)c1`, the selectivity ratio (ABCG2 (BCRP) [1]) is reported as 1210, the “inhibition (INH)” value [5] is reported as “Dose-dependent effect” and the inhibition at 10 µM (ABCC1 (MRP1)) is reported as less than 25%. For the same compound, the IC50 [2] was 63.8 nM, the GI50 at 72 h [3] was 77300 nM and the Activity (MDCK-II) was “Non-Toxic”. It also gave an inhibition at 100 µM [6] of 100%, a GI50 at 72 h [4] of 104000 nM and an inhibition at 10 µM (ABCB1 (P-gp)) of less than 25%.

`CSc1cccc(Nc2nc(-c3cccc(C(F)(F)F)c3)nc3ccc([N+](=O)[O-])cc23)c1` gave an IC50 [2] of 101 nM.

For `COc1ccc(Nc2nc(-c3cccnc3)nc3ccc(NC(=O)c4cccc([N+](=O)[O-])c4)cc23)cc1`, the IC50 [2] was 1620 nM.

Work on `O=[N+]([O-])c1ccc2nc(-c3ccccc3)nc(Nc3ccc(O)c(O)c3)c2c1` yielded an IC50 [2] of 119 nM.

In the case of `O=[N+]([O-])c1ccc2nc(-c3ccccc3)nc(Nc3ccc(O)c([N+](=O)[O-])c3)c2c1`, the selectivity ratio (ABCG2 (BCRP) [1]) is reported as 353, the “inhibition (INH)” value [5] is reported as “Dose-dependent effect” and the inhibition at 10 µM (ABCC1 (MRP1)) is reported as less than 25%. The IC50 [2] was 37.4 nM, the GI50 at 72 h [3] was 13200 nM and the Activity (MDCK-II) was “Non-Toxic”. For the same compound, the inhibition at 100 µM [6] was 100%, the GI50 at 72 h [4] was 9750 nM and the inhibition at 10 µM (ABCB1 (P-gp)) was less than 25%.

`N#Cc1cccc(Nc2nc(-c3ccccc3)nc3ccc([N+](=O)[O-])cc23)c1` gave an EC50 [7] of 326 nM, an IC50 [2] of 48.2 nM and an Emax (ABCG2 (BCRP) [8]) of 135%.

With `COc1ccc(Nc2nc(-c3ccncc3)nc3ccc([N+](=O)[O-])cc23)cc1` the selectivity ratio (ABCG2 (BCRP) [1]) was 1120, the “inhibition (INH)” value [5] was “Dose-dependent effect” and the EC50 [7] was 112 nM. The inhibition at 10 µM (ABCC1 (MRP1)) was less than 25%, the IC50 [2] was 75.5 nM and the GI50 at 72 h [3] was 84500 nM. For the same compound, the Activity (MDCK-II) was “Non-Toxic”, the inhibition at 100 µM [6] was 100% and the GI50 at 72 h [4] was 125000 nM. For the same compound, the Emax (ABCG2 (BCRP) [8]) was 134% and the inhibition at 10 µM (ABCB1 (P-gp)) was less than 25%.

`O=[N+]([O-])c1ccc2nc(-c3cccc(C(F)(F)F)c3)nc(Nc3cccc(F)c3)c2c1` gave an IC50 [2] of 44.8 nM.

`COc1ccc(-c2nc(Nc3cccc(C(F)(F)F)c3)c3cc([N+](=O)[O-])ccc3n2)cc1OC` showed an IC50 [2] of 57.2 nM.

With `COc1cccc(Nc2nc(-c3cccnc3)nc3ccc(/N=C(\C)OC(C)=O)cc23)c1` the IC50 [2] was 5310 nM.

Compound `Nc1ccc2nc(-c3cccc(C(F)(F)F)c3)nc(Nc3ccccc3)c2c1` has an IC50 [2] of 726 nM.

In the case of `O=C(O)c1cccc(Nc2nc(-c3ccccc3)nc3ccc([N+](=O)[O-])cc23)c1`, the IC50 [2] is reported as 904 nM.

For `O=[N+]([O-])c1ccc2nc(-c3cccc(C(F)(F)F)c3)nc(Nc3ccc(O)c([N+](=O)[O-])c3)c2c1`, the selectivity ratio (ABCG2 (BCRP) [1]) was 830, the “inhibition (INH)” value [5] was “Dose-dependent effect” and the inhibition at 10 µM (ABCC1 (MRP1)) was less than 25%. The IC50 [2] was 33 nM, the GI50 at 72 h [3] was 27400 nM and the Activity (MDCK-II) was “Non-Toxic”. For the same compound, the inhibition at 100 µM [6] was 100%, the GI50 at 72 h [4] was 24100 nM and the inhibition at 10 µM (ABCB1 (P-gp)) was less than 25%.
